Results from PubChem BioAssay AID624105 (Broad Institute, 2012).
The source made the active and inactive calls.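 Rule for the calls: active = growth reading drops at least 35% at both 405 and 600 nm in duplicate, reached below 10 µM; inactive = the rest, including effects in the opposite direction.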

test system: not listed separately; assay: efflux-deficient P. aeruginosa growth delay, iron chelation, dose response, PAK mexAB-OprM pump mutant, OD600, dry powder (AID 624105); conditions: P. aeruginosa PAK mexAB-oprM +EDDHA growth, OD600, 28 h; at 100 µM (top of the series)
Method in brief: (§1)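 system = P. aeruginosa PAK ΔmexAB-oprM | buffer or medium = succinate M9, pH 7.0, with 2 µM EDDHA iron chelator | schedule = bacteria exposed to compounds 28 h at 30 °C | compound = dose series, final compound 15 nM up to 100 µM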

Question: With `CN(C)CCCC(C#N)c1ccc(Cl)cc1` (centres undefined) as the compound, how does the growth change, negative = inhibition read?
Answer: -3.26% (inactive)

Question: With `N#CC(c1ccc(C(F)(F)F)c(Cl)n1)c1ccccc1OC(F)(F)F` (centres undefined) as the compound, how does the growth change, negative = inhibition read?
Answer: -14.9% (inactive)

Question: For `CCCCC(C#N)c1ccccn1` (centres undefined), which growth change, negative = inhibition is on record?
Answer: -13.4% (inactive)

Question: With `Clc1ccc(C(c2cccc(Cl)n2)c2nn[nH]n2)cc1` (centres undefined) as the compound, how does the growth change, negative = inhibition read?
Answer: 11.1% (inactive)

Question: For `COCCOCCC(C#N)c1ccc(Cl)cc1` (centres undefined), which growth change, negative = inhibition is on record?
Answer: -6.59% (inactive)

test system: P. aeruginosa PAK mexAB-oprM +EDDHA growth, OD600, 28 h; assay: as above; conditions: not given
Method in brief: as §1

Question: For `CN(C)CCCC(C#N)c1ccc(F)cc1` (centres undefined), which AC35 is on record?
Answer: 49.5 µM

Question: For `N#CC(c1cccc(Cl)n1)c1ccc(Cl)cc1F` (centres undefined), which AC35 is on record?
Answer: 7.15 µM

Question: Which AC35 does the source give for `COCCOCCC(C#N)c1ccc(F)cc1` (centres undefined) here?
Answer: 51.9 µM

Question: Which AC35 does the source give for `N#CC(c1ccc(F)cc1)c1cccc(Cl)n1` (centres undefined) here?
Answer: 11.5 µM

Question: With `N#CC(c1ccc(Cl)cc1)c1ccccn1` (centres undefined) as the compound, how does the AC35 read?
Answer: 31 µM

Question: For `CCCCC(C#N)c1ccc(F)cn1` (centres undefined), which AC35 is on record?
Answer: 51.7 µM

Question: For `N#CC(c1ccc(Cl)cc1)c1cccc(Cl)n1` (centres undefined), which AC35 is on record?
Answer: 8.36 µM

Question: For `N#CC(c1ccc(Cl)cc1)c1cccc(C(F)(F)F)n1` (centres undefined), which AC35 is on record?
Answer: 12 µM

Question: Which AC35 does the source give for `N#CC(c1ccc(Cl)cc1)N1CCCC1` (centres undefined) here?
Answer: > 100 µM (inactive)

Question: With `N#CC(c1cccc(C(F)(F)F)n1)c1ccc(Cl)cc1F` (centres undefined) as the compound, how does the AC35 read?
Answer: 8.69 µM

Question: Which AC35 does the source give for `COCCC(C#N)c1ccc(F)cc1` (centres undefined) here?
Answer: 95.8 µM

Question: Which AC35 does the source give for `N#CC(c1ccc(Cl)cc1)c1ncccc1Cl` (centres undefined) here?
Answer: 6.05 µM

Question: Which AC35 does the source give for `N#CC(c1ccc(F)cc1)c1cccc(C(F)(F)F)n1` (centres undefined) here?
Answer: 6.72 µM

Question: With `N#Cc1cccc(C(C#N)c2ccc(F)cc2)n1` (centres undefined) as the compound, how does the AC35 read?
Answer: 54.9 µM
